PKA-R2B act: activates the human PKA-R2B holoenzyme complex; PKA-R2B holoenzyme dissociation, Cy5-IP20 fluorescence polarization; R2B truncated from residue 108, S112A mutant; 0% DMSO only, 100% 113 µM cGMP; activation, % at 11.4 µM; AID 504700; 340,000 tested, 0.079% active;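 active = activation above a cutoff set at the mean over all compounds plus 3 SD, cut at about 18% in these data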;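 also: higher means more holoenzyme dissociation and a rise in polarization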
PKA-R1A act: activates the PKA-R1A holoenzyme complex | P00514+P68181 | PKA-R1A dissociation, Cy5-IP20 fluorescence polarization; scaled: DMSO 0%, 113 µM cGMP 100% | activation, % at 11.4 µM | 340,000 tested, 0.083% active | AID 504707;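 active = percent activation above the mean of all tested compounds plus 3 SD, cut at about 19% in these data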;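 also: higher means more PKAc released from R1A so a rise in polarization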
T cell modulator: modulates CD8 T cell binding to vesicles. 2C CD8+ T cell-vesicle binding, flow cytometry; active compounds read low. 330,000 tested, 0.068% active. response (vesicle binding), % at 7 µM;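 active = response, share of CD8 T cells binding vesicles, and their 90th percentile fluorescence all below set limits, cut at about 80% in these data, passing the limit was not always enough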;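 also: values below 100% mean blocked vesicle binding to the CD8+ T cells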
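Also added: QL9-peptide-loaded Drosophila micro-vesicles bearing Ld, ICAM-1 and B7-1; Test system: purified 2C TCR transgenic mouse naive CD8+ T cells; Measured by: cytometric PE anti-B7-1 and Alexa647 anti-CD8 signals after 1% paraformaldehyde fixation; Timing: binding step 1.5 h, 37 °C, antibody labelling 20 min, ice.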
PfG6PD inh: PfG6PD (Plasmodium falciparum) enzyme inhibition; PfGluPho enzyme, NADPH resazurin-diaphorase fluorescence; inhibition, % at 20 µM; 350,000 tested, 0.78% active; AID 504690;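 active = inhibition reaching at least a set limit at 20 µM in the primary screen, cut at about 59% in these data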;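 also: 0% = DMSO wells with substrate and 100% = DMSO wells lacking glucose-6-phosphate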
ATG4B inhibitor: ATG4B (human) cysteine protease inhibition. ATG4B cleavage of LC3-PLA2, NBD-HPC fluorescence, 1 h. inhibition, % at 8.33 µM. 340,000 tested, 0.51% active. AID 504462; in the data active = inhibition above about 40%
HKDC1 inh: HKDC1 (human) hexokinase inhibition | recombinant HKDC1, G6PDH/diaphorase resazurin coupled fluorescence | Q2TB90 | inhibition, % at 20 µM | AID 493160 | 340,000 tested, 0.16% active;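 active = inhibition above about 35% when tested at 20 µM, limit read from the data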;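 also: plate controls were DMSO wells with enzyme for no effect and DMSO wells lacking enzyme for full effect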
Target sequence (Q2TB90 whole entry, looked up): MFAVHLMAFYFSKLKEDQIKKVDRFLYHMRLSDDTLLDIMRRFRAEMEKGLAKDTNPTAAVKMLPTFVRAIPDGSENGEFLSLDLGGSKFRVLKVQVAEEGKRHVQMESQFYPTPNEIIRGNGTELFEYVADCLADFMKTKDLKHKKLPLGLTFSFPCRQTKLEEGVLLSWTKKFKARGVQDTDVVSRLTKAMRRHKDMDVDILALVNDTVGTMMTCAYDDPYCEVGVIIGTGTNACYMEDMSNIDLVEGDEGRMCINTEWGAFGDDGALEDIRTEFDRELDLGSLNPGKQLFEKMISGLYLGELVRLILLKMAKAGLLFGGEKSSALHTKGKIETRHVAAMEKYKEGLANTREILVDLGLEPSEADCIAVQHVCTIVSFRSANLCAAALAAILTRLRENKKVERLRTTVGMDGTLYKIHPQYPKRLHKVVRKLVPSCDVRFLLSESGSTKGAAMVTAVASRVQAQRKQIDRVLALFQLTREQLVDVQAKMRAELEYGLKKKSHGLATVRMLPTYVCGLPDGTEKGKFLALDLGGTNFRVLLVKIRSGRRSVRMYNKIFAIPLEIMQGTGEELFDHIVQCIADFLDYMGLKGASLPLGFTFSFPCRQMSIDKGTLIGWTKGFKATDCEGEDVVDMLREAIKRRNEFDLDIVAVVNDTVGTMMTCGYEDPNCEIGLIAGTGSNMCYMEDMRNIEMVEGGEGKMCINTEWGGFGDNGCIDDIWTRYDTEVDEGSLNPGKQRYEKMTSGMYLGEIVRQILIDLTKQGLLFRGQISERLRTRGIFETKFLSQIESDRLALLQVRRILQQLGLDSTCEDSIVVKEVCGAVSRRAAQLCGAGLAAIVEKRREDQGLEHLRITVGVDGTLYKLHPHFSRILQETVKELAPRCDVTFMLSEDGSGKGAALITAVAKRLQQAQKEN
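Incubation: 90 min at room temperature in dark / Material: recombinant HKDC1 (HK5) hexokinase enzyme, produced in-house / Quantity: enzyme 5 µg/mL final / Compound: one dose of 20 µM, 1% DMSO / Reagent: glucose and ATP substrates / Buffer or medium: Tris pH 8.0 buffer with MgCl2, Tween-20, BSA, BME / Technique: resorufin fluorescence at 613 nm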
PfG6PD confirm: PfG6PD inhibition, single-dose confirmed. shares compounds with PfG6PD inh. recombinant PfGluPho, NADPH-diaphorase-resazurin fluorescence. inhibition, % at 20 µM. 2,400 tested, 34% active;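 active = inhibition of at least 50% at 20 µM in any single replicate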;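 also: 0% = DMSO with substrate and 100% = DMSO lacking glucose-6-phosphate substrate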
Diaphorase 10uM: diaphorase inhibition or oxidation at 10 uM NADPH; shares compounds with PfG6PD inh; diaphorase-coupled resazurin reduction, fluorescence, NADPH 10 uM; inhibition, % at 20 µM; 820 tested, 39% active; AID 504862;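 active = average inhibition reaching 50% or more with the compound at 20 µM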;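 also: resorufin red fluorescence formed as diaphorase reduces resazurin using NADPH; 0% = DMSO with enzyme and 100% = DMSO without enzyme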
Diaph ctr 30uM: diaphorase inhibition or oxidation at 30 uM NADPH. shares compounds with PfG6PD inh. 820 tested, 29% active. AID 504863. inhibition, % at 20 µM. Diaphorase/resazurin coupled assay, resorufin fluorescence;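 active = inhibition averaging 50% or more, tested at 20 µM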;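 also: 0% = DMSO with enzyme and 100% = DMSO wells lacking diaphorase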
* = called active by the depositor; . = no result given. A selection: hits, their analogues and other compounds. The true share with any hit is near 1.6%.

SMILES | PKA-R2B act | PKA-R1A act | T cell modulator | PfG6PD inh | ATG4B inhibitor | HKDC1 inh | PfG6PD confirm | others
COc1ccc(-c2ccc3c(c2)C2CC3CCN2S(=O)(=O)c2ccccc2C)cc1 (stereo not drawn) | 0.4 | -3.8 | . | 3.1 | 3.8 | -5.8 | .
COc1cc2cc(CCCOC(=O)c3ccco3)oc(=O)c2cc1OC | 1.9 | -8.6 | 500.0 | -6.9 | 12.6 | 9.0 | .
CCN(CC)C(=O)CSc1nc(N)c(C#N)c(-c2cccs2)c1C#N | -8.0 | 7.7 | 232.8 | -4.5 | -9.8 | 10.2 | .
COc1ccc(CC2=CC(=O)c3ccccc3C2=O)cc1 | -8.2 | -9.2 | 122.6 | 85.2* | -0.1 | 29.2 | 8.8
COc1ccc(/C=C2\Sc3ccc(C(=O)N4CCc5ccccc5C4)cc3N(C)C2=O)cc1 | . | . | 313.5 | . | . | . | .
CCN1CCN(C(=O)C(C)Oc2ccc(S(=O)(=O)N3CCCC3)cc2C(N)=O)CC1 (stereo not drawn) | 0.1 | 0.0 | 515.6 | 0.2 | -2.6 | -1.6 | .
O=C(Cc1ccc(Cl)cc1)SCc1ccccc1 | -9.0 | -4.3 | 583.6 | 11.4 | 11.7 | -5.5 | .
Cc1ccc(-c2cc(-c3ccccc3)c(C#N)c(N)n2)o1 | 3.2 | 0.1 | 136.4 | 82.6* | 11.0 | 11.8 | -6.2
Cc1ccc(C(=O)Nc2nnc(S(=O)(=O)N3CCOCC3)s2)cc1 | -1.3 | 2.3 | 687.5 | 101.3* | -1.8 | -4.2 | 61.5* | Diaphorase 10uM=51.6*;Diaph ctr 30uM=50.8*
O=C(Cn1nc(C(=O)O)c2ccccc2c1=O)Nc1ccc(Cl)c(S(=O)(=O)N2CCOCC2)c1 | -7.8 | -16.0 | 236.8 | -6.0 | -4.8 | -0.9 | .
COc1ccc(Cn2ccnc2)cc1[N+](=O)[O-] | -14.9 | -5.6 | 137.7 | -1.6 | -12.5 | -6.9 | .
Cc1nn(C)c(C(=O)N/N=C/c2cccc(Oc3ccccc3)c2)c1Br | -1.6 | -7.0 | 350.2 | 144.6* | -1.1 | 5.2 | 89.3* | Diaphorase 10uM=79.8*;Diaph ctr 30uM=71.0*
CCCc1nc(SCC(=O)c2ccccc2)c2c(=O)n(C)c(=O)n(C)c2n1 | -4.8 | 1.3 | 848.1 | 71.1* | -12.7 | -0.4 | 24.1
CCOc1ccc(-c2csc(N)c2C(=O)OC)cc1 | -1.1 | 2.7 | 516.6 | 65.7* | -8.2 | -10.3 | 10.0
CCN(CC)Cc1cc(Nc2c3ccccc3nc3c4ccccc4n(C)c23)cc(CN(CC)CC)c1O | -3.5 | 10.2 | . | 80.3* | 2.9 | 20.1 | 28.2
Cc1cccc(N2CSC3=C(C#N)C(c4ccc(C)o4)CC(=O)N3C2)c1 (stereo not drawn) | . | . | 713.2 | . | . | . | .
O=C(c1ccccc1F)N1CCN(C(=O)C2CC2)CC1 | 14.0 | 7.1 | 290.8 | -13.1 | 2.0 | -6.7 | .
CC(=NNC(=S)N1CCN(c2ccccn2)CC1)c1ccccn1 | 5.2 | -5.3 | . | 83.6* | 12.7 | -21.1 | 29.7
CCOc1ccccc1C(C(=O)NC1CCCCC1)N(C(=O)c1csnn1)C1CC1 (stereo not drawn) | 0.0 | -1.4 | 211.2 | -8.1 | -2.8 | -5.4 | .
Cc1cc(C=C2C(=O)c3ccccc3C2=O)c(C)n1-c1ccc(C(=O)O)cc1 | -0.2 | 4.5 | 167.9 | 100.2* | -4.2 | 4.0 | 73.0* | Diaphorase 10uM=53.8*;Diaph ctr 30uM=61.0*
CC(=O)NNC(=O)c1cc2sccc2s1 | -12.2 | 6.6 | 237.1 | -5.3 | 0.0 | -6.6 | .
COc1ccc(NS(=O)(=O)c2cc(NC(=O)c3cccs3)ccc2N2CCCC2)cc1 | -1.2 | -6.1 | 711.3 | 5.0 | 7.9 | 7.6 | .
S=c1sscc1-c1ccccc1 | -4.7 | 4.3 | . | 34.5 | -2.8 | -2.1 | .
CCOc1ccc2ccccc2c1/C=N/NC(=O)c1ccncc1 | 3.1 | 7.1 | 170.7 | 72.3* | -8.5 | -6.3 | 66.4* | Diaphorase 10uM=60.8*;Diaph ctr 30uM=47.0
O=S(=O)(Nc1cccc2ncccc12)c1cccs1 | -1.9 | -10.3 | 385.5 | 98.8* | 4.9 | 18.9 | 61.2* | Diaphorase 10uM=61.5*;Diaph ctr 30uM=56.4*
SMILES | PKA-R2B act | PKA-R1A act | T cell modulator | PfG6PD inh | ATG4B inhibitor | HKDC1 inh | PfG6PD confirm | others
NCCNc1ccc(C(=O)N2c3ccccc3Sc3ccccc32)cc1[N+](=O)[O-] | -5.7 | 0.1 | 137.6 | 69.3* | -3.5 | 6.0 | 91.8* | Diaphorase 10uM=16.8;Diaph ctr 30uM=13.8
COc1ccc(-c2cn3c4c(sc3n2)CCCC4)cc1 | 10.2 | -13.0 | 357.0 | 93.3* | 16.4 | 3.6 | 45.2
O=C1C=C(c2ccccc2)C(=O)N1Nc1ccccc1 | 0.8 | -2.2 | 118.2 | 59.8* | -7.3 | 6.5 | 44.9
COc1ccc(-c2cc(C)nc(SCc3cccc(C(=O)O)c3)n2)cc1 | 5.4 | 13.7 | 271.1 | -17.7 | 10.0 | -4.6 | .
CC1CCCC2(C1)NC(=S)N(c1ccccc1)N2 (stereo not drawn) | -3.7 | -1.4 | 536.9 | 3.2 | -3.9 | -4.6 | .
O=C(Nc1nnc(S(=O)(=O)N2CCCCCC2)s1)c1ccc(Cl)cc1 | -1.1 | -1.9 | 434.7 | 79.7* | 13.0 | -2.0 | 19.6
O=C(CSCc1ccc(Cl)cc1)N/N=C/c1ccccc1 | 5.1 | 1.5 | 399.6 | 118.1* | 5.1 | 3.9 | 92.9* | Diaphorase 10uM=90.3*;Diaph ctr 30uM=79.6*
CC(C)C[C@H](NC(=O)OC(C)(C)C)C(=O)N/N=C/c1ccc2nccnc2c1 | -3.1 | -4.5 | 244.1 | -5.2 | -2.2 | -5.2 | .
Cc1cccc(/N=C/c2c(O)[nH]c3ccccc23)n1 | -5.1 | -21.4 | 619.4 | 65.0* | -18.3 | -3.9 | 15.1
OCC1OC2C(NC(=S)N2c2ccccc2)C(O)C1O (stereo not drawn) | 1.5 | -1.0 | . | 7.2 | -2.6 | -4.6 | .
O=C(Nc1ccccn1)c1sc2cc([N+](=O)[O-])ccc2c1Cl | 2.5 | 11.7 | 284.0 | 70.2* | -2.7 | -22.2 | 61.0* | Diaphorase 10uM=-14.9;Diaph ctr 30uM=-18.0
C[C@H](CO)N1C[C@H](C)[C@@H](CN(C)S(=O)(=O)c2ccc(-n3cccn3)cc2)OCc2cn(nn2)CCCC1=O | 2.3 | -4.9 | . | -2.0 | . | . | .
O=C(/C=C/c1ccco1)Nc1scc(-c2ccccc2)c1C(=O)O | -7.6 | -14.5 | 218.7 | 75.2* | 22.5 | 5.2 | 21.6
CC(C)c1nnc(NC(=O)c2sc3ccccc3c2Cl)s1 | 3.9 | 2.8 | 298.6 | 63.8* | -11.6 | -4.3 | 62.5* | Diaphorase 10uM=39.4;Diaph ctr 30uM=35.7
CCCc1cc(=O)oc2cc(OCC(=O)N3CCN(C(=O)C4COc5ccccc5O4)CC3)ccc12 (stereo not drawn) | -0.6 | 3.5 | 491.2 | -0.3 | -17.1 | -3.9 | .
Cn1nc(C(=O)NCC2COc3ccccc3O2)c2ccccc2c1=O (stereo not drawn) | -7.6 | -10.7 | 259.3 | 4.5 | -3.7 | -2.6 | .
